Test results from ChEMBL document CHEMBL3616408, “Elaboration of a fragment library hit produces potent and selective aspartate semialdehyde dehydrogenase inhibitors” (Bioorg Med Chem, 2015).
Active and inactive are the calls of the source. The rule behind the calls is not given here.

Columns and labels:
[1] = (§1) Inhibition of Vibrio cholerae ASADH using aspartate semialdehyde and NADP+
[2] = Selectivity index, ratio of Ki for Vibrio cholerae ASADH to KI for Streptococcus pneumoniae ASADH
Summary of the method: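 Recombinant S. pneumoniae and V. cholerae ASADH, stored at -20 °C in 50 mM HEPES pH 7, 1 mM EDTA, 1 mM DTT. Reverse reaction run at r.t. in 120 mM CHES pH 8.6, 200 mM KCl, with 1.5 mM NADP, 20 mM phosphate, and ASA at 0.15 mM (sp) or 0.3 mM (vc). Enzyme was 30 μg ml−1. NADPH formation was read at 340 nm. Serially diluted inhibitor gave initial velocities, and Ki came from Dixon plots assuming competition with ASA. The index is vc Ki divided by sp Ki.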

[3] = Inhibition of Streptococcus pneumoniae ASADH using aspartate semialdehyde and NADP+
Summary of the method: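 Recombinant enzyme, stored at -20 °C in 50 mM HEPES pH 7, 1 mM EDTA, 1 mM DTT. Reverse reaction run at room temperature in 120 mM CHES pH 8.6, 200 mM KCl, with 0.15 mM ASA, 1.5 mM NADP and 20 mM phosphate; 30 μg ml−1 enzyme starts it. NADPH formation read at 340 nm. Inhibitor serially diluted; Ki from Dixon plot of initial velocities, assuming competition with ASA.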

Vibrio cholerae [4] = assay: Inhibition of Vibrio cholerae ASADH up to 2 mM using aspartate semialdehyde and NADP+
Summary of the method: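 Recombinant V. cholerae enzyme assayed in reverse direction at r.t. in 120 mM CHES pH 8.6 with 200 mM KCl, 0.3 mM ASA, 1.5 mM NADP and 20 mM phosphate. Reaction started with 30 μg ml−1 enzyme, and NADPH formation followed at 340 nm. Inhibitor tested at concentrations up to 2 mM.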

Vibrio cholerae [5] = assay: Inhibition of Vibrio cholerae ASADH up to 4 mM using aspartate semialdehyde and NADP+
Summary of the method: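 Recombinant V. cholerae enzyme assayed in reverse direction at r.t. in 120 mM CHES pH 8.6 with 200 mM KCl, 0.3 mM ASA, 1.5 mM NADP and 20 mM phosphate. Reaction started with 30 μg ml−1 enzyme, and NADPH formation followed at 340 nm. Inhibitor tested at concentrations up to 4 mM.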

Vibrio cholerae [6] = assay: as §1

| Structure (SMILES) | Ki ([1]; read-out: Ki) [µM] | Ratio Ki [2] | Ki [3] [µM] | Ki [1] | inhibition (Vibrio cholerae [4]) | inhibition (Vibrio cholerae [5]) | inhibition (Vibrio cholerae [6]) |
| --- | --- | --- | --- | --- | --- | --- | --- |
| O=C(O)CN(Cc1cccc(C(F)(F)F)c1)Cc1ccc(C(=O)O)c(C(=O)O)c1 | 678 | 10 | 441 | – | – | – | – |
| O=C(O)CN(Cc1ccccc1)Cc1ccc(C(=O)O)c(C(=O)O)c1 | 696 | – | 297 | – | – | – | – |
| CN(CC(=O)O)Cc1ccc(C(=O)O)c(C(=O)O)c1 | 675 | – | 296 | – | – | – | – |
| O=C(O)CN(Cc1ccc(C(F)(F)F)cc1)Cc1ccc(C(=O)O)c(C(=O)O)c1 | 628 | 10 | 24 | – | – | – | – |
| CC(C)(C)c1ccc(CN(CC(=O)O)Cc2ccc(C(=O)O)c(C(=O)O)c2)cc1 | 648 | 10 | 16 | – | – | – | – |
| O=C(O)CN(Cc1ccc(Br)cc1)Cc1ccc(C(=O)O)c(C(=O)O)c1 | 629 | 10 | 57 | – | – | – | – |
| O=C([O-])CCNCc1ccc(C(=O)[O-])c(C(=O)[O-])c1.[Na+].[Na+].[Na+] | – | – | 2400 | Not Active | inactive | – | – |
| O=C(O)CNCc1ccc(C(=O)O)c(C(=O)O)c1 | 528 | 2 | 246 | – | – | – | – |
| Cc1ccccc1CN(CC(=O)O)Cc1ccc(C(=O)O)c(C(=O)O)c1 | 721 | 10 | 524 | – | – | – | – |
| O=C(O)CN(Cc1ccc(C(=O)O)c(C(=O)O)c1)Cc1ccccc1Br | 737 | 10 | 529 | – | – | – | – |
| O=C(O)c1ccc(CN[C@@H](CO)C(=O)O)cc1C(=O)O | 654 | – | 324 | – | – | – | – |
| O=C(O)CN(Cc1ccc(OC(F)F)cc1)Cc1ccc(C(=O)O)c(C(=O)O)c1 | 698 | 10 | 54 | – | – | – | – |
| O=C(O)CN(Cc1ccc(C(=O)O)cc1)Cc1ccc(C(=O)O)c(C(=O)O)c1 | 635 | 10 | 72 | – | – | – | – |
| C[C@H](NCc1ccc(C(=O)O)c(C(=O)O)c1)C(=O)O | 609 | – | 296 | – | – | – | – |
| NC(=O)c1ccc(CN(CC(=O)O)Cc2ccc(C(=O)O)c(C(=O)O)c2)cc1 | 649 | 10 | 229 | – | – | – | – |
| O=C([O-])CCN(Cc1ccc(Br)cc1)Cc1ccc(C(=O)[O-])c(C(=O)[O-])c1.[Na+].[Na+].[Na+] | – | – | 3600 | Not Active | – | inactive | – |
| CN(CC(=O)O)Cc1cccc(C(=O)O)c1C(=O)O | – | – | 1800 | – | – | – | inactive |
| Cc1ccc(CN(CC(=O)O)Cc2ccc(C(=O)O)c(C(=O)O)c2)cc1 | 608 | 10 | 63 | – | – | – | – |
| O=C(O)CN(Cc1ccc(OC(F)(F)F)cc1)Cc1ccc(C(=O)O)c(C(=O)O)c1 | 663 | 10 | 36 | – | – | – | – |
| C=CCN(CC(=O)O)Cc1ccc(C(=O)O)c(C(=O)O)c1 | 663 | – | 303 | – | – | – | – |
| O=C([O-])CCN(Cc1ccc(C(F)(F)F)cc1)Cc1ccc(C(=O)[O-])c(C(=O)[O-])c1.[Na+].[Na+].[Na+] | – | – | 3800 | Not Active | – | inactive | – |
| O=C(O)CN(Cc1ccc(/C=C/Cc2ccccc2)cc1)Cc1ccc(C(=O)O)c(C(=O)O)c1 | 1100 | 10 | 476 | – | – | – | – |
| O=CCN(CC(=O)O)Cc1ccc(C(=O)O)c(C(=O)O)c1 | 655 | – | 276 | – | – | – | – |
| Cc1cccc(CN(CC(=O)O)Cc2ccc(C(=O)O)c(C(=O)O)c2)c1 | 690 | 10 | 430 | – | – | – | – |
| O=C(O)CN(Cc1cccc(Br)c1)Cc1ccc(C(=O)O)c(C(=O)O)c1 | 665 | 10 | 442 | – | – | – | – |
| N#CCCN(CC(=O)O)Cc1ccc(C(=O)O)c(C(=O)O)c1 | 498 | – | 220 | – | – | – | – |
| O=C(O)CN(Cc1ccc(C(=O)O)c(C(=O)O)c1)Cc1ccccc1C(F)(F)F | 727 | 10 | 509 | – | – | – | – |
| O=C(O)CN(Cc1cccc(OC(F)(F)F)c1)Cc1ccc(C(=O)O)c(C(=O)O)c1 | 684 | 10 | 427 | – | – | – | – |
| O=C(O)CN(Cc1ccc(C(=O)O)c(C(=O)O)c1)Cc1ccccc1OC(F)(F)F | 708 | 10 | 540 | – | – | – | – |
| O=C(O)CN(CCN1CCOCC1)Cc1ccc(C(=O)O)c(C(=O)O)c1 | 692 | – | 176 | – | – | – | – |
